Experimental findings from ChEMBL document CHEMBL5223168, “Using Imidazo[2,1-b][1,3,4]thiadiazol Skeleton to Design and Synthesize Novel MNK Inhibitors” (ACS Med Chem Lett, 2023) are described below.

The target of experiment [1] is MAP kinase-interacting serine/threonine-protein kinase 1 (Homo sapiens, UniProt Q9BUB5). Description: Inhibition of MNK1 (unknown origin) incubated for 60 mins using CREB as substrate in presence of ATP by LANCE Ultra kinase assay.
The target of experiment [2] is MAP kinase-interacting serine/threonine-protein kinase 2 (Homo sapiens, UniProt Q9HBH9). Description: Inhibition of MNK2 (unknown origin) incubated for 60 mins using CREB as substrate in presence of ATP by LANCE Ultra kinase assay.
Sequence of MAP kinase-interacting serine/threonine-protein kinase 2 (Q9HBH9 whole entry): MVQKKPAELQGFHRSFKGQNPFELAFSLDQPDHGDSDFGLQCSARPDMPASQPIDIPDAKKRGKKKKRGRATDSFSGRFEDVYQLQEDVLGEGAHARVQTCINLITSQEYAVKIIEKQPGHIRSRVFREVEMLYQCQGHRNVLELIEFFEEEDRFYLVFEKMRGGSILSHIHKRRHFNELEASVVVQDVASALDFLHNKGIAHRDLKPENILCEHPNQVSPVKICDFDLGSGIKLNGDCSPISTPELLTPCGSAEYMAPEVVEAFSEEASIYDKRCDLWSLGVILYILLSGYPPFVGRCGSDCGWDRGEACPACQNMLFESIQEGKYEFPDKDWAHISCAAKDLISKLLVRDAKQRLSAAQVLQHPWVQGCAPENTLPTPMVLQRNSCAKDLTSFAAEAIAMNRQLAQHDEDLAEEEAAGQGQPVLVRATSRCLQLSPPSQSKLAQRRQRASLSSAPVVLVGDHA
The test system of a further experiment is 3T3-L1. Description: Inhibition of MNK in mouse 3T3-L1 cells assessed as inhibition of eIF4E phosphorylation at 5 uM incubated for 2 hrs by Western blot analysis. The format is cell-based. In outline:
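Mouse 3T3-L1 cells exposed to compound at 5 μM for 2 h; lysates resolved by SDS-PAGE and immunoblotted for phospho-eIF4E. Reference MNK inhibitor run in parallel at 1 μM.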

Experiment [3] relates to MEF. Description: Inhibition of MNK in MNK2 knockout mouse MEF cells assessed as inhibition of eIF4E phosphorylation at 3 uM incubated for 2 hrs by Western blot analysis. The format is cell-based. In outline:
(§1)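 MEFs lacking MNK1 or MNK2 (wild-type for comparison) treated 2 h at indicated concentrations; lysates immunoblotted for p-eIF4E, which reflects the remaining MNK isoform; quantified from three independent experiments, SEM.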

In experiment [4] the test system is MEF. Description: Inhibition of MNK in MNK1 knockout mouse MEF cells assessed as inhibition of eIF4E phosphorylation at 1 uM incubated for 2 hrs by Western blot analysis. The format is cell-based. An outline of the steps: as §1
For a further experiment, the system named is A549. Description: Antitumor activity against human A549 cells xenografted in BALB/C nude mouse assessed as T/C ratio at 3 mg/kg, po QD for 14 days. The format is functional. The note with it: time 14 day. In outline: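 A549 xenografts in nude mice; compound given orally once daily at 75 or 150 mg/kg for 14 days, irinotecan reference at 3 mg/kg; tumor growth tracked as T/C ratio (relative tumor proliferation rate); body weight monitored.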

SMILES strings stand for the structures. The source made the active and inactive calls. The rule behind the calls is not given here.

Sequence of MAP kinase-interacting serine/threonine-protein kinase 1 (Q9BUB5 whole entry): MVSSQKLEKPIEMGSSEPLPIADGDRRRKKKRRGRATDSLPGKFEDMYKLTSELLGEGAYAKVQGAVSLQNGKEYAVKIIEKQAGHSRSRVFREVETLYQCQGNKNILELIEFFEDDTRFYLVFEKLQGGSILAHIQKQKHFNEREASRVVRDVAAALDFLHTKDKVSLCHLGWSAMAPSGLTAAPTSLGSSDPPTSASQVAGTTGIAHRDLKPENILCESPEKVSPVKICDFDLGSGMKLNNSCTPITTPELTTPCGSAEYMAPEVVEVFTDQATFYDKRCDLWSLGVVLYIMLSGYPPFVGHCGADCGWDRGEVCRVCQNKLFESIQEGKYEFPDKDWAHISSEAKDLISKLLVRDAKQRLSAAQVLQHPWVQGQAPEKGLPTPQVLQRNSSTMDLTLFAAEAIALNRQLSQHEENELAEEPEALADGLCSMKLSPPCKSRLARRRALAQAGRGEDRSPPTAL

For the compound `N#Cc1ccc(-c2cnc3sc(-c4ccc(C(=O)NCCO)cc4)nn23)cc1`, the values for the IC50 in experiment [1] and in experiment [2] were 13.6 nM and 8.81 nM, respectively.

For `N#Cc1ccc(-c2cnc3sc(-c4ccc(C(=O)NCCCN5CCOCC5)cc4)nn23)cc1`, the IC50 in experiment [1] is 31.1 nM; in experiment [2], 21.6 nM.

Regarding `N#Cc1ccc(-c2cn3nc(-c4ccc(C(=O)N5CCCC5)cc4)sc3n2)cc1`, in the experiment on 3T3-L1, the inhibition result is “inactive”.

Consider `N#Cc1ccc(-c2cnc3ccc(-c4ccc(C(=O)N5CCOCC5)cc4)cn23)cc1`, for which the inhibition in the experiment with MEF [3] is 50%. For the same compound, the inhibition result in the experiment on MEF [4] was “Active”.

Consider `CC1CCCCN1C(=O)c1ccc(-c2nn3c(-c4ccc(C#N)cc4)cnc3s2)cc1` (configuration not stated), for which the IC50 in experiment [1] came out at 36.9 nM; in experiment [2], 5.33 nM. Further, the inhibition result with 3T3-L1 is “Active”.

Take `N#Cc1ccc(-c2cnc3sc(-c4ccc(C(=O)NCCCCCO)cc4)nn23)cc1`: the IC50 in experiment [1] amounted to 42.9 nM; in experiment [2], 57.8 nM.

Turning to `COC(=O)c1ccc(-c2cnc3sc(-c4ccc(C(=O)N5CCN(C)CC5)cc4)nn23)cc1`, the IC50 is 376 nM in experiment [1] and 105 nM in experiment [2]. Further, the inhibition entry with 3T3-L1 was “Active”.

In the case of `O=C(NCCCN1CCCC1)c1ccc(-c2nn3cc(-c4ccccc4)nc3s2)cc1`, in the experiment on 3T3-L1, the inhibition entry was “inactive”.

On to `N#Cc1ccc(-c2cnc3sc(-c4ccc(C(=O)NCCN5CCCC5)cc4)nn23)cc1`, for which the IC50 in experiment [1] was 10 nM; in experiment [2], 10.4 nM.

For the compound `CN1CCN(C(=O)c2ccc(-c3nn4c(-c5ccncc5)cnc4s3)cc2)CC1`, the figures for the IC50 in experiment [1] and in experiment [2] were 210 nM and 170 nM, respectively. In the experiment on 3T3-L1, the inhibition entry is “Active”.

As to `CCc1c2c(nc3ccc(OC(=O)N4CCC(N5CCCCC5)CC4)cc13)-c1cc3c(c(=O)n1C2)COC(=O)[C@]3(O)CC` [IRINOTECAN], the T/C in the experiment on A549 was determined as 0.4.

Regarding `N#Cc1ccc(-c2cnc3sc(-c4ccc(C(=O)NCCCO)cc4)nn23)cc1`, the IC50 in experiment [1] turned out to be 21.6 nM; in experiment [2], 16.7 nM.

On to `CN(C)CCNC(=O)c1ccc(-c2nn3c(-c4ccc(C#N)cc4)cnc3s2)cc1`, for which the IC50 in experiment [1] amounted to 25 nM; in experiment [2], 33.4 nM.

For the compound `CN(C)CC(C)(C)CNC(=O)c1ccc(-c2nn3cc(-c4ccccc4)nc3s2)cc1`, in the experiment with 3T3-L1, the inhibition entry is “inactive”.

As to `O=C(NCCc1ccncc1)c1ccc(-c2nn3cc(-c4ccc(F)cc4)nc3s2)cc1`, in the experiment on 3T3-L1, the inhibition result is “inactive”.

Consider `N#Cc1ccc(-c2cnc3sc(-c4ccc(C(=O)N5CCCC5)cc4)nn23)cc1`, for which the IC50 in experiment [1] came out at 27.8 nM; in experiment [2], 20.8 nM.

For the compound `O=C(NCCO)c1ccc(-c2nn3cc(-c4ccccc4)nc3s2)cc1`, in the experiment with 3T3-L1, the inhibition result is “inactive”.

For `CN1CCN(C(=O)c2ccc(-c3nn4cc(-c5ccc(C#N)cc5)nc4s3)cc2)CC1`, in the experiment with 3T3-L1, the inhibition result was “inactive”.
